Columns and labels:
[1] = target: T1, Adenosylhomocysteinase (Thermotoga maritima (strain ATCC 43589 / MSB8 / DSM 3109 / JCM 10099)) (UniProt O51933); assay: (§1) Activity of Thermotoga maritima S-adenosyl-L-homocysteine hydrolase Tm0172 assessed as homocysteine hydrolysis
T1 sequence (whole entry): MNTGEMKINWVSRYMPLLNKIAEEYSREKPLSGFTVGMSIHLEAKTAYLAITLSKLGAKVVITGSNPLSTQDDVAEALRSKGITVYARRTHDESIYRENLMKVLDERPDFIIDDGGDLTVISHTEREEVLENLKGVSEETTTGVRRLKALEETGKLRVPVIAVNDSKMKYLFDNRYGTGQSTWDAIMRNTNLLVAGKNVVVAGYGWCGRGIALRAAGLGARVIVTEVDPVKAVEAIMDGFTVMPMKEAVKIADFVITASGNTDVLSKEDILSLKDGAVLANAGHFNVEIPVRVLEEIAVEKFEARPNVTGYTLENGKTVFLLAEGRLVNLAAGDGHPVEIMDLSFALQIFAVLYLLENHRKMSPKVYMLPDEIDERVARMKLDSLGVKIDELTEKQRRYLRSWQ
How it was run: (§2)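 Tm0172 expressed in E. coli (arabinose induction), heat-treated 65 °C and purified on chelating Sepharose as His-tagged protein. Assay: 100 mM HEPES pH 8.0, 1.0 mM DTNB, 1.0 mM EDTA, 13 μM Tm0172, substrate up to 10 mM, 30 °C. kcat and kcat/Km obtained by fitting initial velocities to the Michaelis–Menten equation.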

[2] = substrate: Nc1ncnc2c1ncn2[C@@H]1O[C@H](CSCC[C@H](N)C(=O)O)[C@@H](O)[C@H]1O; assay: Ratio of Kcat to Km for Thermotoga maritima S-adenosyl-L-homocysteine hydrolase Tm0172 assessed as homocysteine hydrolysis; how it was run: as §2
[3] = substrate: Nc1ncnc2c1ncn2[C@@H]1O[C@H](CSCC[C@H](N)C(=O)O)[C@@H](O)[C@H]1O; assay: as §1; how it was run: as §2
[4] = substrate: Nc1ncnc2c1ncn2[C@@H]1O[C@H](CSCC[C@H](N)C(=O)O)[C@@H](O)[C@H]1O; assay: (§3) Ratio of Kcat to Km for Thermotoga maritima S-adenosyl-homocysteine deaminase Tm0936 assessed as ammonia production
How it was run: (§4)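 Recombinant Tm0936 was expressed in E. coli, heat-treated at 65 °C, then purified by anion exchange and gel filtration (Zn-containing). Ammonia release was coupled to glutamate dehydrogenase, with NADH loss read at 340 nm. Assay: 100 mM HEPES pH 8.0, 7.4 mM α-ketoglutarate, 0.4 mM NADH, 6 units GDH, 30 °C. kcat and kcat/Km came from fitting initial velocities versus substrate concentration.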

[5] = substrate: Nc1ncnc2c1ncn2[C@@H]1O[C@H](CO)[C@@H](O)[C@H]1O; assay: as §3; how it was run: as §4
[6] = substrate: CSC[C@H]1O[C@@H](n2cnc3c(N)ncnc32)[C@H](O)[C@@H]1O; assay: as §3; how it was run: as §4
[7] = substrate: Nc1ncnc2c1ncn2[C@@H]1O[C@H](CSCC[C@H](N)C(=O)O)[C@@H](O)[C@H]1O; assay: (§5) Activity of Thermotoga maritima S-adenosyl-homocysteine deaminase Tm0936 assessed as ammonia production; how it was run: as §4
[8] = substrate: Nc1ncnc2c1ncn2[C@@H]1O[C@H](CO)[C@@H](O)[C@H]1O; assay: as §5; how it was run: as §4
[9] = substrate: Nc1ncnc2c1ncn2[C@@H]1O[C@H](COP(=O)(O)O)[C@@H](O)[C@H]1O; assay: as §5; how it was run: as §4
[10] = substrate: C[S+](CC[C@H](N)C(=O)[O-])C[C@H]1O[C@@H](n2cnc3c(N)ncnc32)[C@H](O)[C@@H]1O; assay: as §5; how it was run: as §4
[11] = substrate: CSC[C@H]1O[C@@H](n2cnc3c(N)ncnc32)[C@H](O)[C@@H]1O; assay: as §5; how it was run: as §4

Nc1ncnc2c1ncn2[C@@H]1O[C@H](CSCC[C@H](N)C(=O)O)[C@@H](O)[C@H]1O
kcat [1]: 0.004 s⁻¹

B1: Adenosylhomocysteinase (Thermotoga maritima (strain ATCC 43589 / MSB8 / DSM 3109 / JCM 10099)), O51933 (protein)
chain: MNTGEMKINWVSRYMPLLNKIAEEYSREKPLSGFTVGMSIHLEAKTAYLAITLSKLGAKVVITGSNPLSTQDDVAEALRSKGITVYARRTHDESIYRENLMKVLDERPDFIIDDGGDLTVISHTEREEVLENLKGVSEETTTGVRRLKALEETGKLRVPVIAVNDSKMKYLFDNRYGTGQSTWDAIMRNTNLLVAGKNVVVAGYGWCGRGIALRAAGLGARVIVTEVDPVKAVEAIMDGFTVMPMKEAVKIADFVITASGNTDVLSKEDILSLKDGAVLANAGHFNVEIPVRVLEEIAVEKFEARPNVTGYTLENGKTVFLLAEGRLVNLAAGDGHPVEIMDLSFALQIFAVLYLLENHRKMSPKVYMLPDEIDERVARMKLDSLGVKIDELTEKQRRYLRSWQ
kcat/Km [2]: 1.1 10^2/M/s | Km [3]: 21 µM

B2: 5-methylthioadenosine/S-adenosylhomocysteine deaminase (Thermotoga maritima (strain ATCC 43589 / MSB8 / DSM 3109 / JCM 10099)), Q9X034 (protein)
chain: MIIGNCLILKDFSSEPFWGAVEIENGTIKRVLQGEVKVDLDLSGKLVMPALFNTHTHAPMTLLRGVAEDLSFEEWLFSKVLPIEDRLTEKMAYYGTILAQMEMARHGIAGFVDMYFHEEWIAKAVRDFGMRALLTRGLVDSNGDDGGRLEENLKLYNEWNGFEGRIFVGFGPHSPYLCSEEYLKRVFDTAKSLNAPVTIHLYETSKEEYDLEDILNIGLKEVKTIAAHCVHLPERYFGVLKDIPFFVSHNPASNLKLGNGIAPVQRMIEHGMKVTLGTDGAASNNSLNLFFEMRLASLLQKAQNPRNLDVNTCLKMVTYDGAQAMGFKSGKIEEGWNADLVVIDLDLPEMFPVQNIKNHLVHAFSGEVFATMVAGKWIYFDGEYPTIDSEEVKRELARIEKELYSS
kcat/Km [4]: 5.8 10^4/M/s | kcat/Km [5]: 9.2 10^3/M/s | kcat/Km [6]: 1.5 10^5/M/s | Km [7]: 210 µM | kcat [7]: 12.2 s⁻¹ | Km [8]: 250 µM | kcat [8]: 2.3 s⁻¹ | kcat [9]: 1 10^-3/s | kcat [10]: 1 10^-3/s | Km [11]: 44 µM | kcat [11]: 7.2 s⁻¹

— ChEMBL document CHEMBL1145524, “Structure-based activity prediction for an enzyme of unknown function” (Nature, 2007)
